High-throughput results deposited in PubChem by Johns Hopkins Ion Channel Center.
RGS4 inh = human RGS4 inhibition; P49798; HEK293 M3R/RGS4 inducible, Fluo-4 calcium flux; hits give high values; triggered by carbachol at its EC20; B-score at 10 µM; hit rate 0.45% among 310,000; AID 463165;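 active means B-score, a plate-corrected calcium signal, over three deviations above library mean, with baseline fluorescence within five deviations of library mean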;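 further: RGS4 expression induced by doxycycline in cells with stable M3 receptor; B-score is computed from the integrated fluorescence ratio over baseline after carbachol; higher B-score means a larger calcium signal and so more RGS4 inhibition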
MrgX1 antag = human MrgX1 receptor antagonism, primary screen. hit rate 1.3% among 310,000. B-score at 10 µM. MRGX1-HEK293 calcium flux, Fluo-4, BAM8-22 antagonism; hits give low values. Q96LB2;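 active means calcium-response B-score plate-corrected more than 3 library SD below zero, starting fluorescence within 5 deviations, no agonist response on first addition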;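 further: peak minus trough fluorescence over baseline after final BAM8-22 challenge near maximal dose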
Target sequence (Q96LB2 whole entry, looked up): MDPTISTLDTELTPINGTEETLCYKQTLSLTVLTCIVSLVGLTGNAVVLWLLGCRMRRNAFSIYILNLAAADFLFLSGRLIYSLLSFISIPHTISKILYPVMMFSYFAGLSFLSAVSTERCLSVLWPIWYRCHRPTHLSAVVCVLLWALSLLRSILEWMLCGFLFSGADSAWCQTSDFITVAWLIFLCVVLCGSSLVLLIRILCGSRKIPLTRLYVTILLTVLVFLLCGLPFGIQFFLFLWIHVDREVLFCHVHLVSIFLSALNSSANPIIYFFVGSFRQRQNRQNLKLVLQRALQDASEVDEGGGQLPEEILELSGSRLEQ
RGS4 pot = RGS4 potentiation or activation. HEK293 M3R/inducible RGS4, carbachol calcium flux Fluo4; hits give low values. B-score at 10 µM. hit rate 0.92% among 310,000. AID 463111;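 active means B-score of the integrated calcium signal more than 4 SD below the library mean, with starting fluorescence not abnormally high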;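 further: negative B-score means reduced calcium response which marks RGS4 activation or potentiation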
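System – HEK293 FlpIn-TREx cells, stable M3R, doxycycline-inducible RGS4 · Reagent – ECmax carbachol challenge · Times – compound preincubation 20 min at room temperature before agonist · Technique – Fluo4 fluorescence kinetic imaging of calcium · Measure – B score of integrated Fluo4 ratio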
MrgX1 agonist = agonists of human MrgX1 receptor. B-score at 10 µM. Q96LB2. MrgX1-HEK293 cells, Fluo-4 calcium fluorescence, agonist mode; hits give high values. hit rate 0.44% among 310,000;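 active means calcium response B-score plate-corrected fluorescence ratio at least 3 library SD, with starting fluorescence B-score inside 5 SD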
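Assay system: stable human MrgX1 HEK293 cell line. Quantity: 15,000 cells per well. Schedule: cells plated overnight, dye loaded 0.5 h 37 °C, 0.5 h room temperature. Detection: Fluo-4 NW calcium-flux fluorescence, kinetic read. Read-out basis: peak-minus-minimum fluorescence over baseline, converted to B scores. Control set: positive and negative control wells on each plate.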
MrgX1 allo act = human MrgX1 positive allosteric modulation, primary screen; Q96LB2; MrgX1-HEK293, Fluo-4 calcium flux, FDSS; hits give high values; B-score at 10 µM; hit rate 0.63% among 310,000; AID 588675;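 active means plate-corrected calcium response at least 3 library SD above typical, normal starting fluorescence, not activating the receptor alone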;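 further: compound read alongside a low EC10 to EC30 dose of BAM8-22 agonist; peak minus trough fluorescence over baseline measured at the second addition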
* hit, by the source's call; i = inactive; x = no result shown; ! = not active in a repeat. Shown are actives, neighbours in structure and some others; about 3.5% of the full set was active somewhere.

SMILES	RGS4 inh	MrgX1 antag	RGS4 pot	MrgX1 agonist	MrgX1 allo act
CCN(CC)C(=O)Oc1ccc(Br)cc1C(=O)Nc1ccc(F)cc1F	i	i	i	i	i
COC(=O)c1cc2cc(Cl)ccc2nc1SC	i	i	i	i	i
O=C(O)C1(c2ccccc2)CCN(S(=O)(=O)c2ccc(F)c(F)c2)CC1	i	i	i	i	i
O=C1NC(=S)S/C1=C1\Sc2ccccc2N1CCCS(=O)(=O)O	i	-4.76*	i	i	i
c1ccc(Cn2ccc(-c3cnc(-c4ccccc4)s3)n2)cc1	i	i	i	i	i
CCCN(CC1CCCO1)C(=O)CCc1nnc(CCc2ccc(OC)cc2)o1 (configuration not stated)	i	i	i	i	i
CCCCC1(C)OC(=O)C(=Cc2ccc(N(CC)CC)cc2)C(=O)O1 (configuration not stated)	i	i	i	44.1*	i
O=C(CCn1c(=O)oc2ccccc21)NCc1cccs1	i	i	i	i	i
O=C(/C=C/c1c(F)cccc1Cl)NCc1ccco1	i	-4.54*	i	i	i
OC1CCC(NC(=S)Nc2ccc(SC(F)F)cc2)CC1 (configuration not stated)	i	i	i	i	i
CN(C)/C=C1/N=C(c2ccccc2)OC1=O	i	i	i	i	i
CCN(CC)CCNC(=O)C1c2ccccc2Oc2ccccc21	i	i	-7.23*	i	i
O=C(Oc1cccc2cccnc12)c1cccc(N2C(=O)C3C4CCC(C4)C3C2=O)c1 (configuration not stated)	5.97*	i	i	i	i
CSc1ccc2c(c1)C(N1CCN(C)CC1)Cc1ccccc1S2 (configuration not stated)	i	i	-7.38*!	i	i
CC(=O)c1cc(NC(=O)c2ccc(Cl)cc2)c(=O)oc1/C=C/N(C)C	i	i	i	37.6*	i
CC(=O)N1CCCc2ccc(NS(=O)(=O)c3ccccc3)cc21	i	i	i	i	i
Cc1cc2nsnc2c(S(=O)(=O)N2CCN(C)CC2)c1C	i	i	i	i	i
Cc1cccc(NC(=O)CCCn2cc([N+](=O)[O-])cn2)n1	i	i	i	i	i
O=S(=O)(c1ccc(F)cc1)n1ccc(-c2cccc(OCc3ccc(Cl)cc3Cl)c2)n1	i	-8.15*	i	i	i
COC(C/C=C\[C@H](O)[C@H](C)OCc1ccccc1)OC	i	-5.39*	i	i	i
C#CCNC(=O)C1=C[C@@H](c2coc3ccccc3c2=O)C[C@@H](OCc2ccc(CO)cc2)O1	i	i	i	i	i
CCSc1nnc(NC(=O)COc2ccccc2[N+](=O)[O-])s1	i	i	i	i	8.61*
O=C1CCCCN1CCCC(=O)N1CCCC(Nc2ccc(F)c(F)c2)C1 (configuration not stated)	i	i	i	i	i
O=[N+]([O-])c1ccc(Nc2nc(N/N=C/c3cccc(F)c3)nc(N3CCCC3)n2)cc1	i	i	i	i	i
CCN1C(=O)/C(=C\c2ccc(-c3cccc(C(=O)OC)c3)o2)SC1=Nc1ccc(C(=O)O)cc1	i	-6.53*	i	i	i
Cn1c(N)c(-c2ccccc2)c2ccc([N+](=O)[O-])cc2c1=O	i	i	i	29.8*	i
CCOc1cc(/C=N/NC(=O)Cn2nc([N+](=O)[O-])cc2C)ccc1OCc1ccc(F)cc1	i	-4.88*	i	i	i
CC1S/C(=N/N=C/c2ccco2)N(Cc2ccccc2)C1=O (configuration not stated)	i	i	i	i	8*
Cc1ccc([N+](=O)[O-])cc1S(=O)(=O)Nc1ccc(-c2ccc(N3CCCC3)nn2)cc1	i	i	i	i	16.2*
O=C(Nc1ccc(Cl)c(C(F)(F)F)c1)C(=O)N1CCCCC1	i	i	i	i	i
